One may read the Ki as a measure of affinity in units of concentration, obtained from inhibition or displacement. Lower therefore signals higher affinity.

This is an account of results in ChEMBL document CHEMBL1122955, “Synthesis and dihydropteridine reductase inhibitory effects of potential metabolites of the neurotoxin 1-methyl-4-phenyl-1,2,3,6-tetrahydropyridine” (J Med Chem, 1985).

The target of experiment [1] is T1, Dihydropteridine reductase (Homo sapiens, UniProt P09417).
T1 sequence (P09417 whole entry): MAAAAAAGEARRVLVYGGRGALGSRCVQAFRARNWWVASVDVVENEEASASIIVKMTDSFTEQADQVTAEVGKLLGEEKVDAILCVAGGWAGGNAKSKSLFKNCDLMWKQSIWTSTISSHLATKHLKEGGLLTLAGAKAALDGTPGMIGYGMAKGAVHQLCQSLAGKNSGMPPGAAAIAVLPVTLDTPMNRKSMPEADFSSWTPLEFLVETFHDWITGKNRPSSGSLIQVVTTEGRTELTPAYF
Description: Inhibitory activity against human liver Dihydropteridine reductase (DHPR). The note with it: read-out: I50. The gist of the method: (§1)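 DHPR from human liver (6 mU, 60 ng protein) or rat striatal synaptosomes (6.5 mU, 75 μg twice-washed P₂ protein), preincubated 10 min at 25 °C with at least six inhibitor concentrations. Residual activity measured with 50 μM qDMPH₂ and 50 μM NADH by decrease in NADH absorbance at 340 nm; I₅₀ = concentration giving 50% inhibition.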

The target of experiment [2] is T2, Dihydropteridine reductase (Rattus norvegicus, UniProt P11348).
T2 sequence (P11348 whole entry): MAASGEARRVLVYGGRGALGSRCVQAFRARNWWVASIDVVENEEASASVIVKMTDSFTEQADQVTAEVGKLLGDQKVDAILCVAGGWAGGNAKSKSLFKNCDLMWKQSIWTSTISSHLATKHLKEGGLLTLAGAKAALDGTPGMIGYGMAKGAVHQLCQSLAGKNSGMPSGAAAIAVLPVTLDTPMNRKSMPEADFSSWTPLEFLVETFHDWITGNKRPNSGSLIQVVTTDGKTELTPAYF
Nature of the experiment: Inhibitory activity against rat striatal synaptosomes Dihydropteridine reductase (DHPR). The note with it: read-out: I50. The format is subcellular, Brain. The gist of the method: as §1

For experiment [3], the target named is T1, Dihydropteridine reductase. Nature of the experiment: Noncompetitive Iinhibitory activity against human liver DHPR enzyme.
The target of experiment [4] is T2, Dihydropteridine reductase. Nature of the experiment: Noncompetitive Inhibitory activity against rat striatal synaptosomal DHPR enzyme.
Experiment [5] has as its target T1, Dihydropteridine reductase. Nature of the experiment: Inhibitory activity against human liver Dihydropteridine reductase enzyme using 10 uM qBH2 and 50 uM NADH assays. The note with it: read-out: I50. The gist of the method:
(§2)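 Human liver or rat striatal synaptosomal DHPR, preincubated 10 min at 25 °C with inhibitor. Activity then assayed using natural substrate (6R)-dihydrobiopterin (qBH₂) at 10 μM with 50 μM NADH, followed as NADH absorbance decrease at 340 nm, to give 50% inhibitory concentrations.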

Experiment [6] deals with T2, Dihydropteridine reductase. Description: Inhibitory activity against rat striatal synaptosomes […] using 10 uM qBH2 and 50 uM NADH assays. The format is subcellular, Brain. Conditions: read-out: I50. Summed up:
as §2

Experiment [7] has as its target T1, Dihydropteridine reductase. Description: Inhibitory activity against human liver Dihydropteridine reductase using 10 uM qBH2 and 50 uM NADH assays. The note with it: read-out: I50. Summed up:
as §2

On to `Clc1ccc(C2=CCNCC2)cc1`, for which the IC50 in experiment [1] is 3400 µM; in experiment [2] it was 4000 µM.

Consider `C[n+]1ccc(-c2ccccc2)cc1` [listing 1 of 2 here], for which the IC50 is 5600 µM in experiment [1] and 3400 µM in experiment [2].

Turning to `Oc1ccc(C2=CCNCC2)cc1O`, the IC50 was 3.6 µM in experiment [1] and 1.9 µM in experiment [2].

Regarding `C=CC[n+]1ccc(-c2ccccc2)cc1`, the IC50 in experiment [1] was determined as 9400 µM; in experiment [2], 7400 µM.

As to `COc1ccc(C2=CCN(C(C)=O)CC2)cc1OC`, the values for the IC50 in experiment [1] and in experiment [2] were 1100 µM and 2300 µM, respectively.

Regarding `COc1cc(C2=CCNCC2)ccc1O`, in experiment [1], the IC50 amounted to 7.2 µM.

With `CC(=O)N1CCC(c2ccc(O)c(O)c2)CC1`, the IC50 in experiment [1] worked out at 5.2 µM; in experiment [2] it was 3.1 µM.

With `COc1cc(C2CCN(C(C)=O)CC2)ccc1O`, the IC50 in experiment [1] was 27 µM; in experiment [2], 4.4 µM.

On to `Oc1ccc(C2=CCNCC2)cc1`, for which the IC50 in experiment [1] is 5.9 µM; in experiment [2], 3.4 µM.

For the compound `C[n+]1ccc(-c2ccccc2)cc1` [listing 2 of 2 here], the IC50 in experiment [1] came to 10000 µM; in experiment [2] it was 12000 µM.

In the case of `CN1CC=C(c2ccc(O)cc2)CC1`, the IC50 in experiment [1] is 3 µM; in experiment [2], 2.6 µM. The compound also gave a Ki in experiment [3] of 2.8 µM.

Regarding `c1ccc(-c2ccncc2)cc1`, the values for the IC50 in experiment [1] and in experiment [2] were 2400 µM and 1900 µM, respectively.

As to `COc1cc(C2CCN(C)CC2)ccc1O`, the IC50 in experiment [1] was found to be 19 µM; in experiment [2] it was 20 µM.

Regarding `C[n+]1ccc(-c2ccc(O)c(O)c2)cc1`, in experiment [4], affinity was put at a Ki of 1.9 µM. Moreover, the IC50 in experiment [1] came to 0.63 µM; in experiment [2], 1.6 µM.

`COc1ccc(-c2ccncc2)cc1OC`: the IC50 in experiment [1] is 5300 µM; in experiment [2], 2000 µM.

`Oc1ccc(-c2ccncc2)cc1O`: the IC50 came to 0.38 µM in experiment [1] and 0.28 µM in experiment [2].

Take `Oc1ccc(C2CCNCC2)cc1O`: the IC50 stood at 44 µM in experiment [1] and 38 µM in experiment [2].

Turning to `COc1cc(C2=CCN(C(C)=O)CC2)ccc1O`, the IC50 in experiment [1] turned out to be 5 µM; in experiment [2], 91 µM.

On to `CN1CC=C(c2ccccc2)CC1`, for which the IC50 was determined as 3000 µM in experiment [1], 7200 µM in experiment [5], 4600 µM in experiment [2] and 8400 µM in experiment [6].

On to `CN1CCC(c2ccc(O)c(O)c2)CC1`, for which, in experiment [4], the affinity, expressed as Ki, was 74 µM. Moreover, the IC50 turned out to be 42 µM in experiment [1] and 60 µM in experiment [2].

With `COc1cc(C2=CCN(C)CC2)ccc1O`, the IC50 turned out to be 9.3 µM in experiment [1] and 5.8 µM in experiment [2].

`CN1CC=C(c2ccc(O)c(O)c2)CC1` yielded a Ki in experiment [4] of 3.3 µM. Further, the IC50 in experiment [1] was 3.4 µM; in experiment [7], 1.4 µM; in experiment [2], 2.5 µM; in experiment [6] it was 1.2 µM.

For the compound `CC(=O)N1CC=C(c2ccc(O)c(O)c2)CC1`, the IC50 in experiment [1] worked out at 0.28 µM; in experiment [2], 0.25 µM.

On to `CN1CC=C(c2ccc(Cl)cc2)CC1`, for which the IC50 came to 2700 µM in experiment [1] and 6400 µM in experiment [2].

Turning to `C1=C(c2ccccc2)CCNC1`, the results for the IC50 in experiment [1] and in experiment [2] were 12000 µM and 6600 µM, respectively.

`CN1CCC(c2ccccc2)CC1`: the IC50 in experiment [1] was 23000 µM; in experiment [2], 12000 µM.
